Screening results as filed in PubChem BioAssay.
A selection: hits, their analogues and other compounds. The true share with any hit is near 6.8%.
M1 antag = antagonists of rat M1 muscarinic receptor | Muscarinic acetylcholine receptor M1 (Rattus norvegicus), P08482 | CHO-M1 cells, Fluo-4 calcium, ACh EC80 antagonist mode; hits give low values | B-score at 10 µM | 64,000 compounds, 3.4% hits | AID 628, 2007;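 active = calcium fluorescence response, raw or row-and-column corrected B-score, differing from the plate sample mean either way at a set confidence level, mostly lower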
HER2 expr 66K = inhibitors of Her2 protein expression, primary screen, SKBR-3 cells, AlphaScreen, 66K library; SKBR-3 HER2 protein level, 18-24 h; hits give low values; HER2 level % of control, % at 10 µM; 65,000 compounds, 0.69% hits;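 active = HER2 level under 5% of the carrier-only control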;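 note: lower value means stronger loss of Her2 protein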
M1 ag = M1 muscarinic receptor agonists, primary screen, CHO-M1 cells, Fluo-4 calcium, agonist mode; 64,000 compounds, 3% hits; Muscarinic acetylcholine receptor M1; Fluo-4 calcium fluorescence; hits give high values; AID 626, 2007; B-score at 10 µM;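 active = fluorescence rise, raw or as B-score row- and column-corrected plate score, outside the 99.7% band of its plate's samples, either direction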
HEK293 NFkB inh = inhibitors of PMA/ionomycin-induced NF-kB reporter, primary screen, antigen receptor NF-kB inhibitor project, cell-based, HEK-293 luciferase reporter, luminescence | HEK-293 NF-kB luciferase reporter | 62,000 compounds, 0.21% hits | inhibition, % at 3 µM;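 active = inhibition above the mean of all tested compounds plus 3 SD, cut at about 40% in these data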
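Signal: luciferase luminescence; Material: HEK-293 cells with stable firefly luciferase reporter driven by four HIV NF-kB elements; Probe or stimulus: PMA with ionomycin; Replication: tested once; Times: 1 h compound pretreatment, then 16 h stimulation at 37 °C, 5% CO2; Benchmarks: DMSO and 10 µM reference inhibitor; Evaluation: per-plate % inhibition versus controls.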
DUSP1 inh = MKP-1 phosphatase inhibitors, primary screen, biochemical, in vitro; Dual specificity protein phosphatase 1 (Homo sapiens), P28562; recombinant MKP-1, OMFP hydrolysis fluorescence; inhibition, %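 (compounds tested at a single concentration somewhere between 10 and 100 µM)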; 65,000 compounds, 0.15% hits; AID 374, 2006;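 active = inhibition above about 50%, limit read from the data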
Cdc25B block = inhibitors of Cdc25B phosphatase catalytic domain, primary screen, biochemical, OMFP fluorescence; 65,000 compounds, 0.1% hits; M-phase inducer phosphatase 2 (Homo sapiens), P30305; inhibition, %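 (compounds tested at 10 µM final in the well)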; recombinant Cdc25B, OMFP fluorescence Ex485/Em525; in the data active = inhibition above about 50%
M1 antag confirm = rat M1 muscarinic receptor antagonists, confirmation, CHO cells, Fluo-4 calcium, duplicate; shares compounds with M1 antag; ACh EC80 antagonism; hits give low values; calcium response (max-min fluorescence) at 10 µM; 1,700 compounds, 43% hits;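 active = calcium response below the same-plate mean of wells given acetylcholine alone at its 80%-effect dose, minus 3 SD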
mGluR4 antag = human mGluR4 response to M1 antagonist hits, M1 allosteric modulator project, cell-based, antagonist mode, secondary assay 1. shares compounds with M1 antag. fluorescence response (max-min) at 10 µM. 1,700 compounds, 0.9% hits. AID 678, 2007. CHO-mGluR4 calcium flux, Fluo-4 fluorescence, glutamate EC80; hits give low values;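 active = fluorescence response below the plate's average for near-maximal glutamate wells, less 3 SD of those wells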;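 note: raw unnormalized fluorescence span taken in the window right after glutamate addition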
Of the large screens only hits and unclear results are named; the others gave an inactive call (follow-up assays come after a bar, where shown).

N#CNC1=NCN(Cc2ccccc2)CN1	none
O=C(COc1ncnc2ccccc12)NCCCN1CCCC1=O	none
Cc1oc(-c2ccc(Cl)cc2)nc1CN1CCC(C(=O)N2CCN(c3ccccn3)CC2)CC1	M1 antag -3.22 | M1 antag confirm inactive | mGluR4 antag inactive
CCOC(=O)N1CCC(Nc2c(NCCN3CCN(Cc4ccccc4)CC3)c(=O)c2=O)CC1	M1 antag -6.73 | M1 antag confirm inactive | mGluR4 antag inactive
Nc1c(S(=O)(=O)c2cccs2)c2nc3ccccc3nc2n1/N=C/c1cccc(O)c1	M1 antag -14.5 | M1 antag confirm inactive | mGluR4 antag inactive
CCCn1c(=N)c(C(=O)NCc2ccc3c(c2)OCO3)cc2c(=O)n3cccc(C)c3nc21	M1 antag -10.3 | M1 antag confirm 54.2 | mGluR4 antag inactive
COC(=O)CSc1nc2sc3c(c2c(=O)n1-c1ccccc1)CCN(C)C3	none
O=C(NC1CCCCC1)c1cccnc1C(=O)O	none
O=C(O)c1ccc2c(c1)C(=O)N(c1cc(C(=O)O)ccc1Br)C2=O	none (no result: M1 antag, M1 ag)
Clc1ccc(C2CC(c3cccs3)n3ncnc3N2)c(Cl)c1 (configuration not stated)	none
O=C(CCN1C(=O)C2C3C=CC(C3)C2C1=O)Nc1ccc2c(c1)OCO2 (configuration not stated)	M1 antag -2.6 | M1 antag confirm inactive | mGluR4 antag inactive
COC(=O)c1oc2ccc(Br)cc2c1NC(=O)CCN1CCOCC1	none
C=CCN(C1CCCCC1)S(=O)(=O)c1ccc2c(c1)oc(=O)n2C	M1 antag -4.9 | M1 antag confirm inactive | mGluR4 antag inactive
COC(=O)c1ccc2[nH]c(C)cc(=O)c2c1	M1 antag -6.5 | M1 antag confirm 210 | mGluR4 antag inactive
CCOc1ccc(S(=O)(=O)n2c(C)nc3ccccc32)cc1	M1 antag -2.6 | M1 antag confirm 202 | mGluR4 antag inactive
O=C(NC12CC3CC(CC(C3)C1)C2)N1CCN(C(=O)C2CCCO2)CC1 (configuration not stated)	M1 antag -1.8 | M1 antag confirm inactive | mGluR4 antag inactive
O=C(c1cccc2ccccc12)N1CCC(N2CCN(c3ccccc3)CC2)CC1	none (no result: HEK293 NFkB inh)
CCn1cc(C(=O)NC2CCCCCC2)c2cc(OC)c(OC)cc2c1=O	none
Cc1noc(C)c1CSc1nc2ccccc2[nH]1	M1 antag -1.4 | M1 antag confirm 435 | mGluR4 antag inactive
CCN(Cc1ccccc1)C(=O)CSc1nc(C)cc(C)c1C#N	M1 antag -2.4 | M1 antag confirm inactive | mGluR4 antag inactive
CCCCN(C)C(=O)C1CCN(C/C(C)=C/c2ccccc2)CC1	M1 antag -4 | M1 antag confirm 520 | mGluR4 antag inactive
CCOC(=O)C1=C(N)N2C(=O)CSC2=C(C(=O)OC)C1	none (no result: HEK293 NFkB inh)
O=C(CN1CCC(NC(=O)Nc2ccccc2-c2ccccc2)CC1)NCc1ccco1	M1 antag -4 | M1 antag confirm 215 | mGluR4 antag inactive
O=C(CSc1nnc(-c2cc3ccccc3cc2O)n1Cc1ccco1)c1ccc(F)cc1	none
CCOC(=O)c1[nH]c2ccc(OC)cc2c1NC(=O)CCN1CCC(C)CC1	M1 antag -1.5 (no result: HEK293 NFkB inh) | M1 antag confirm 426 | mGluR4 antag inactive
CC(C)C(=O)Nc1cccc(C(=O)Nc2nccs2)c1	none
COC(=O)C1=CN(C2CC2)C=C(C(=O)OC)C1c1ccc(C(=O)OC)cc1	M1 antag -5.9 | M1 antag confirm 188 | mGluR4 antag inactive
Cc1ccc(-n2ncc3c(N4CCCC4)ncnc32)c(C)c1	none (no result: HEK293 NFkB inh)
COC(=O)c1[nH]c2ccccc2c1NC(=O)CCN1CCN(C2CCCCC2)CC1	M1 antag -3.7 | M1 antag confirm 389 | mGluR4 antag inactive
CCN(Cc1ccccc1)C(c1ccncc1)c1nnnn1C(C)(C)C (configuration not stated)	none
COc1ccc(S(=O)(=O)NC(CC(=O)NCCc2ccc(OC)c(OC)c2)c2ccco2)cc1 (configuration not stated)	none
O=C(Nc1ccc(Oc2ccccc2)cc1)c1cnc2n(c1=O)CCS2	none
Cc1ccc(-c2nnc(SCC(=O)Nc3nc4c(s3)CCCC4)n2C)cc1	M1 antag -2.42 | M1 antag confirm inactive | mGluR4 antag inactive
O=C(c1cnn2ccccc12)N(Cc1ccco1)C1CCCC1	M1 antag -4.6 | M1 antag confirm 396 | mGluR4 antag inactive
Cc1ccc(C=Nc2ccc(N(C)C)cc2)o1	none
CC(=O)c1c(C)[nH]c(C(=O)OCC(=O)Nc2cc(C(F)(F)F)ccc2N2CCOCC2)c1C	none
Cc1cc(C)n(-c2ccc(C(=O)OCC(=O)c3ccc(Br)s3)cc2)n1	none
Cc1nn2cc(-c3ccccc3)nc2s1	none
C=CCN(c1ccccc1)S(=O)(=O)c1ccc2c(c1)oc(=O)n2C	none
O=C(Cn1cnc2c(nnn2Cc2ccccc2F)c1=O)NCc1ccco1	none
CCN(CC)C(=O)CSc1nnc(-c2cc3ccccc3cc2O)n1CC	M1 antag -3.4 | M1 antag confirm inactive | mGluR4 antag inactive
C=CCn1c(SCC(=O)OC)nc2sc3c(c2c1=O)CCN(C)C3	M1 antag -5.3 (no result: HEK293 NFkB inh) | M1 antag confirm 198 | mGluR4 antag inactive
O=C(NCCN1CCOCC1)c1ccc2c(c1)N(Cc1ccccc1)C(=O)CS2	M1 antag -3 | M1 antag confirm 344 | mGluR4 antag inactive
CC(=O)c1ccccc1Oc1nc(CN2CCOCC2)nc2scc(-c3cccs3)c12	M1 antag -2.32 | M1 antag confirm 478 | mGluR4 antag inactive
